Bioassay records: PubChem, Sanford-Burnham Center for Chemical Genomics
An excerpt weighted towards active compounds, which were near 1.7% of everything screened.
STEP block = STEP (human) phosphatase inhibition | P54829 | recombinant STEP, OMFP fluorogenic substrate, fluorescence | inhibition, % at 20 µM | 360,000 tested, 0.25% active;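 active means inhibition at 20 µM, scaled per plate between control wells, above about 37%, limit read from the data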
Target sequence (P54829 whole entry, looked up): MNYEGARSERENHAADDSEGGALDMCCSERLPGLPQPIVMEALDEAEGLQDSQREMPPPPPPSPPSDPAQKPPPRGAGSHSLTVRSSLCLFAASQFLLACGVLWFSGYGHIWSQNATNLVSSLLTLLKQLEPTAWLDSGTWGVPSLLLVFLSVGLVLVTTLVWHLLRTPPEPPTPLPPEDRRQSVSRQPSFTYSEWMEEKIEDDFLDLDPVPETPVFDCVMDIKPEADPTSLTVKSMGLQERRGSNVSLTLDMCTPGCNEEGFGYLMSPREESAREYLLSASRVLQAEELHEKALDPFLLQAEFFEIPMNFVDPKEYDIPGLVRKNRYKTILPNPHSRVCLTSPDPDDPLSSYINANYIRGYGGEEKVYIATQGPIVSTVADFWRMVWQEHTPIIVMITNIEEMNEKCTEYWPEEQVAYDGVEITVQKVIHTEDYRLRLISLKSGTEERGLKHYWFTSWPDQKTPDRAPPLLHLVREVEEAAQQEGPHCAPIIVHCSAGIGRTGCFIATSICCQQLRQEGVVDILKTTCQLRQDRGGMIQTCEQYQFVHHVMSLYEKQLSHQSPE
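System: STEP (striatal-enriched tyrosine phosphatase) enzyme, cell-free; medium: Bis-Tris pH 6.0 buffer with DTT, detergent; dosing: 20 µM, 1% DMSO; times: reaction 20 min, ambient temperature; detection: fluorescence, 480/540 nm; read-out basis: normalized % inhibition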
Scp1 inh = Scp-1 (human) phosphatase inhibition | Q9GZU7 | 340,000 tested, 0.88% active | AID 493091 | Recombinant Scp1, phosphopeptide, malachite green phosphate absorbance | inhibition, % at 20 µM;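 active means inhibition above about 50% at 20 µM, limit read from the data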
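Times: enzyme reaction 45 min at room temperature, colour 5 min, stabilisation 30 min. Material: SCP-1 catalytic fragment, aa 76-261. Medium: Acidic Tris acetate buffer with magnesium and detergent. Signal: colorimetric free-phosphate detection, absorbance 630 nm. Read-out basis: % inhibition of SCP-1 phosphate liberation. Reagent: Phosphorylated 17-residue peptide substrate.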
SUMO1-SIM PPI = alters human SUMO1 binding to SIM partners; inhibition, % at 20 µM; SUMO1 binding to a labelled peptide, TR-FRET, 1 h; 360,000 tested, 0.33% active; AID 602429; in the data active means inhibition above about 37%
LMPTP block = LMPTP (human) inhibition. AID 651560. 360,000 tested, 0.22% active. P24666. recombinant LMPTP-A, OMFP fluorogenic substrate, fluorescence intensity. inhibition, % at 20 µM;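 active means compounds that cut the enzyme signal by at least half of the control window in the single-dose screen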
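Assay system: LMPTP-A enzyme. Input: 0.625 nM LMPTP-A final. Probe or stimulus: 400 µM OMFP. Compound dosing: single 20 µM dose. Schedule: 50 min dark incubation at room temperature. Detection: fluorescence intensity of OMFP turnover product. Read-out: percent inhibition versus substrate-only and uninhibited controls. Benchmarks: no-enzyme low control, uninhibited high control.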
DNMT1 inh = blocks human DNA methyltransferase DNMT1. DNMT1 molecular beacon, Hinp1I cleavage, fluorescence. P26358. 360,000 tested, 0.83% active. inhibition (reported as % activation of signal), % at 10 µM; in the data active means inhibition above about 50%
Beacon interf DR = counter-screen for DNMT1 inhibitors: spectral interference, dose response | AID 602382 | IC50, µM | molecular beacon fluorescence | shares compounds with DNMT1 inh | 200 tested, under 10 active
DNMT1 confirm = confirmation of human DNMT1 inhibitors; shares compounds with DNMT1 inh; DNMT1 molecular beacon HinP1I cleavage, fluorescence; inhibition, % at 10 µM; 2,300 tested, 8% active; AID 602385;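 active means average inhibition of at least 30% in the single-concentration confirmation test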
DNMT1 interf = counter-screen for DNMT1 inhibitors: spectral interference | activation (fluorescence interference), % at 10 µM | DNMT1 molecular beacon spectral interference counterscreen, fluorescence 485/520 | shares compounds with DNMT1 inh | 2,300 tested, 1% active;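 active means activation of at least 30% at 10 µM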;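 further: DNMT1 catalytic domain with a HinP1I cleavage step and a FAM/dabcyl DNA beacon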
STEP conf = confirmation of human STEP phosphatase inhibitors. shares compounds with STEP block. recombinant STEP, OMFP fluorogenic substrate, fluorescence. inhibition, % at 20 µM. 520 tested, 32% active. AID 623866
Large screens that a line does not name were inactive (follow-up assays come after a bar, where shown). Unless noted, how the calls were made is not given here.

CCN(CC)c1ccc(/C=C2/C(=O)NC(=O)N(Cc3ccco3)C2=O)cc1	DNMT1 inh 68 | DNMT1 confirm inactive | DNMT1 interf inactive
CC12CC(=O)C3C(CCC4CC(=O)C=CC43C)C1CCC2=O (stereo unspecified)	none
CC[C@H]1CN2CCC1C[C@@H]2[C@@H](O)c1ccnc2ccc(OC)cc12 (stereo partly specified)	none
CCC(C)N1C(=O)/C(=C/c2ccc3c(c2)CCN3CCCCl)C(=O)NC1=S (stereo unspecified)	DNMT1 inh 85 | DNMT1 confirm inactive | DNMT1 interf inactive
Cc1ccccc1-c1ccc2c(c1)C1c3c(-c4ccccc4)nnn3-c3ccccc3C(=O)N1CC2 (stereo unspecified)	none (no result: Scp1 inh)
O=S(=O)(c1ccccc1)C1CN1c1c(F)c(F)c(F)c(F)c1F (stereo unspecified)	none (no result: STEP block, Scp1 inh, DNMT1 inh)
O=P1(c2ccccc2)CC=CC1	none (no result: Scp1 inh)
NN=C1C(Cl)=C(Cl)C(Cl)=C1Cl	STEP block 72, LMPTP block 84, DNMT1 inh 108 (no result: Scp1 inh) | STEP conf 67
O=c1[nH]c(=O)n(CCc2ccc(F)cc2)c(O)c1C=NCc1ccc2c(c1)OCO2	LMPTP block 50, DNMT1 inh 78 | DNMT1 confirm inactive | DNMT1 interf inactive
O=C(NCC1=C(c2ccc3ccccc3c2)C[C@@H]2CC[C@H]1N2Cc1ccco1)c1nccs1	none (no result: Scp1 inh)
Cc1ccc(Cn2cc(C=O)c(-c3ccc(C)cc3)n2)cc1	STEP block 74 | STEP conf 27
CCCCn1nnnc1C(CCSC)N1CCC(n2c(=O)[nH]c3ccccc32)CC1 (stereo unspecified)	none (no result: Scp1 inh)
CN(C)[C@@H]1C(=O)C(C(N)=O)=C(O)[C@@]2(O)C(=O)C3=C(O)c4c(O)ccc(Cl)c4[C@@](C)(O)C3C[C@@H]12 (stereo partly specified)	DNMT1 inh 56 | DNMT1 confirm inactive | DNMT1 interf inactive
CCCCCN1C(=O)c2cc(OC)ccc2[C@@]2(C(=O)OCC)Cc3cc(Cl)ccc3[C@@H]12	none (no result: STEP block, Scp1 inh, DNMT1 inh)
C[C@]12CCC3C(CC[C@H]4C[C@@H](O)CC[C@]34C)C1C[C@@H](O)[C@]2(C)O (stereo partly specified)	none
Cc1cc(/C=C2\C(=O)NC(=O)N(c3cccc(Br)c3)C2=O)c(C)n1C	none
COc1nc2ccccc2c(=O)n1-c1ccc(Cl)cc1	none
CN1C(=O)/C(=C/c2cccn2-c2ccc3ccccc3c2)C(=O)NC1=S	DNMT1 inh 81 | DNMT1 confirm inactive | DNMT1 interf inactive
O=C1C=C(N2CC2)c2ccccc2C1=O	SUMO1-SIM PPI 65, DNMT1 inh 121 (no result: Scp1 inh) | Beacon interf DR inactive | DNMT1 confirm 88 | DNMT1 interf inactive
O=C1NCN(c2ccccc2)C12CCN(C(c1nnnn1C1CCCCC1)C1CC1)CC2 (stereo unspecified)	none (no result: Scp1 inh)
O=Cc1c(C(=O)O)n(Cc2ccc(Cl)cc2)c2ccccc12	DNMT1 inh 95 | DNMT1 confirm inactive | DNMT1 interf inactive
Cc1cccc(C)c1-n1nnnc1C(C1CC1)N1CCC2(CC1)C(=O)NCN2c1ccccc1 (stereo unspecified)	none (no result: Scp1 inh)
C=CCSc1nc2c(c(-c3ccsc3)c1C#N)CN(C)CC2	DNMT1 inh 52 | DNMT1 confirm inactive | DNMT1 interf inactive
CCN1CCN(C(=O)COc2ccc(S(=O)(=O)N(C)Cc3ccccc3)cc2)CC1	none
O=C(Cc1ccccc1)OCCNC(=O)c1cccnc1	none
Cc1ccc(N2C(=O)NC(=O)/C(=C/c3ccoc3)C2=O)cc1	STEP block 95, Scp1 inh 84, SUMO1-SIM PPI 102, LMPTP block 56, DNMT1 inh 93 | Beacon interf DR inactive | DNMT1 confirm 64 | DNMT1 interf inactive
O=C(O)C1C2CCC(O2)C1C(=O)Nc1cccc(Br)c1 (stereo unspecified)	DNMT1 inh 79 | DNMT1 confirm inactive | DNMT1 interf inactive
CN1CCN(C(=O)COc2ccc(S(=O)(=O)N(C)Cc3ccccc3)cc2)CC1	DNMT1 inh 55 | DNMT1 confirm inactive | DNMT1 interf inactive
